DSG3 Ab inh: blocks pemphigus antibody binding to human desmoglein-3; AID 588358; hit rate 0.48% among 310,000; P32926; binding (percent of control), % at 10 µM; DSG3-coupled beads, scFv-anti-DSG3-GFP binding, flow cytometry; hits give low values;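 active means binding more than 3 SD below its plate's average and above zero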;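 further: hits lower antibody fragment binding to DSG3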
Target sequence (P32926 whole entry, looked up, the tested form may be a part): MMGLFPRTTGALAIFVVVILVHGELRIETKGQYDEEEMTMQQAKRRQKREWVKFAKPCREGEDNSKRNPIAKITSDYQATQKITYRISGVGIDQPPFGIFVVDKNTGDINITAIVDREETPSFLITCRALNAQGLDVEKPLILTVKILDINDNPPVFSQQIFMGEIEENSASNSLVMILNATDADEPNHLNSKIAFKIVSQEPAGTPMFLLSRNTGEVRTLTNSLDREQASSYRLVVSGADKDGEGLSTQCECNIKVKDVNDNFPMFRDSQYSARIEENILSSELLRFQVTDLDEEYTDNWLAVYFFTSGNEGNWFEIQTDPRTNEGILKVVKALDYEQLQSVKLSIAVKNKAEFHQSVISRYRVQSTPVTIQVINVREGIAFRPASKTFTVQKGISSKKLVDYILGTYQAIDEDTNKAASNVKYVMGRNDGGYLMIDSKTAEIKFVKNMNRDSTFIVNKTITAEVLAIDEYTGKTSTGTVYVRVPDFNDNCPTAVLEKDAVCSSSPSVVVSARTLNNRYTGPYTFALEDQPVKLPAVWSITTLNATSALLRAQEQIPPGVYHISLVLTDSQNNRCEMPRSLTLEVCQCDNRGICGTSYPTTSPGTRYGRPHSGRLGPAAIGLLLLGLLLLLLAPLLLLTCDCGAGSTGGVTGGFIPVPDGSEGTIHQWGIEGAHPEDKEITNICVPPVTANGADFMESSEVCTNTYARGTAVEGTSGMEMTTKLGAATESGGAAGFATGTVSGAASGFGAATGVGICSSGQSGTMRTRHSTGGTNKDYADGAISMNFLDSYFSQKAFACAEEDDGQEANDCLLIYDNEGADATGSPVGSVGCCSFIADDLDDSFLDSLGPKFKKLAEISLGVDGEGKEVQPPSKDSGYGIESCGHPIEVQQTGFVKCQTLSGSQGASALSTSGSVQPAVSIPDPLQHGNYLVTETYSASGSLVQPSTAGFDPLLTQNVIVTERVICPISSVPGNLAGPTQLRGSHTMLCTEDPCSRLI
UHRF1 binding: UHRF1 methyl-DNA binding inhibition; Q96T88; UHRF1 binding to methylated oligo, TR-FRET; inhibition, % at 4.4 µM; hit rate 0.75% among 370,000; AID 687016; in the data active means inhibition above about 21%;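 further: UHRF1 SRA domain binding a hemimethylated CpG hairpin DNA probe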
MBD2 DNA inh: MBD2-methylated oligo binding inhibition; TR-FRET, MBD2 binding to methylated oligonucleotide; hit rate 0.31% among 370,000; Q9UBB5; inhibition, % at 4.4 µM; in the data active means inhibition above about 13%
SUMO1 PPI mod: modulators of human SUMO1-mediated protein-protein interactions | SUMO1 binding to a labelled peptide, TR-FRET, 1 h | inhibition, % at 20 µM | hit rate 0.33% among 360,000 | AID 602429; in the data active means inhibition above about 37%
NS3 helicase inh: blocks Hepatitis C virus NS3 helicase unwinding | NS3 helicase DNA unwinding, Cy5 molecular beacon fluorescence | inhibition, % at 10.9 µM | hit rate 0.56% among 290,000 | AID 1800;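 active means inhibition above the mean of all tested compounds plus 3 SD, set per campaign, cut at about 35% in these data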
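assay system = NS3 helicase fragment of HCV | buffer or medium = MOPS pH 6.5, MgCl2, DTT, Tween20, BSA | timing = 60 min unwinding reaction at 25 °C after ATP addition | signal = Cy5 beacon fluorescence read at start and 1 h | read-out basis = % inhibition of unwinding | control set = low DMSO, high thioflavine S at 110 µM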
DNMT1 inh: blocks human DNA methyltransferase DNMT1. P26358. DNMT1 molecular beacon, Hinp1I cleavage, fluorescence. inhibition (reported as % activation of signal), % at 10 µM. hit rate 0.83% among 360,000; in the data active means inhibition above about 50%
DNMT1 inh conf: confirmation of human DNMT1 inhibitors | shares compounds with DNMT1 inh | DNMT1 molecular beacon HinP1I cleavage, fluorescence | inhibition, % at 10 µM | hit rate 8% among 2,300;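 active means average inhibition of at least 30% in the single-concentration confirmation test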
Beacon interf: shows spectral interference in the DNMT1 beacon assay | DNMT1 molecular beacon spectral interference counterscreen, fluorescence 485/520 | activation (fluorescence interference), % at 10 µM | shares compounds with DNMT1 inh | hit rate 1% among 2,300;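 active means activation of at least 30% at 10 µM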;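 further: DNMT1 catalytic domain with a HinP1I cleavage step and a FAM/dabcyl DNA beacon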
Numbers stand for hits. Only some compounds are listed: those with a hit (about 2.5% of all), similar ones and a draw of the others.

Cn1c(=O)c2cc(NC(=O)NCCc3ccccc3)ccc2n1Cc1ccccc1 was read as UHRF1 binding inactive, MBD2 DNA inh inactive, SUMO1 PPI mod inactive, DNMT1 inh 69, DNMT1 inh conf inactive and Beacon interf inactive.
`C=C(C)C(=O)Nc1ccc(OC(F)(F)C(F)F)c(NC(=O)C(=C)C)c1` gave DSG3 Ab inh inactive, UHRF1 binding inactive, MBD2 DNA inh inactive, SUMO1 PPI mod inactive, NS3 helicase inh inactive, DNMT1 inh 56, DNMT1 inh conf inactive and Beacon interf inactive.
`Cc1cc(NC(=O)c2ccoc2C)ccc1Br` gave DSG3 Ab inh inactive, UHRF1 binding inactive, MBD2 DNA inh inactive, SUMO1 PPI mod inactive and DNMT1 inh inactive.
`O=C(Cc1ccccc1)Nc1ccc(N2CCCC2)cc1` gave DSG3 Ab inh inactive, UHRF1 binding inactive, MBD2 DNA inh inactive, SUMO1 PPI mod inactive, NS3 helicase inh inactive, DNMT1 inh 94, DNMT1 inh conf inactive and Beacon interf inactive.
For S=C1NC2=C(CCCC2)C2(CCCCC2)N1 the results were DSG3 Ab inh inactive, UHRF1 binding inactive, MBD2 DNA inh inactive, SUMO1 PPI mod inactive, NS3 helicase inh inactive and DNMT1 inh inactive.
`Cn1nc([N+](=O)[O-])c2c(-c3nc4ccccc4s3)c(N)n(C3CCCCC3)c2c1=O` gave DSG3 Ab inh inactive, UHRF1 binding inactive, MBD2 DNA inh inactive, SUMO1 PPI mod inactive, NS3 helicase inh inactive, DNMT1 inh 62, DNMT1 inh conf inactive and Beacon interf inactive.
`CC(C)(Oc1ccc(Cl)cc1)C(=O)NCc1n[nH]c(=O)c2ccccc12` gave DSG3 Ab inh inconclusive, UHRF1 binding inactive, MBD2 DNA inh inactive, SUMO1 PPI mod inactive and DNMT1 inh inactive.
For CN(C(=O)COC(=O)c1ccccc1Nc1ccccc1)c1c(N)n(Cc2ccccc2)c(=O)[nH]c1=O the results were DSG3 Ab inh inactive, UHRF1 binding inactive, MBD2 DNA inh inactive, SUMO1 PPI mod inactive and DNMT1 inh inactive.
CC1(C(=O)NCC2CCOCC2)Cc2c(-c3cccc(C(F)(F)F)c3)ccnc2O1 (stereo not drawn) was read as UHRF1 binding inactive, MBD2 DNA inh inactive, SUMO1 PPI mod inactive, DNMT1 inh 83.5, DNMT1 inh conf inactive and Beacon interf inactive.
Cc1cc(C)cc(-n2c3nc4ccccc4nc3c3c(=O)n(Cc4ccco4)cnc32)c1 was read as DSG3 Ab inh inactive, UHRF1 binding inactive, MBD2 DNA inh inactive, SUMO1 PPI mod inactive, NS3 helicase inh 43, DNMT1 inh 98, DNMT1 inh conf inactive and Beacon interf inactive.
O=C(/C=C/c1ccco1)Nc1ccccc1C(=O)O was read as DSG3 Ab inh inconclusive, UHRF1 binding 24, MBD2 DNA inh inactive, SUMO1 PPI mod inactive, NS3 helicase inh inactive, DNMT1 inh 80, DNMT1 inh conf inactive and Beacon interf inactive.
For Nc1c(C(=O)N/N=C/c2ccc(OCc3ccccc3)cc2)cnn1-c1ccccc1 the results were DSG3 Ab inh inactive, UHRF1 binding inactive, MBD2 DNA inh inactive, SUMO1 PPI mod inactive, NS3 helicase inh inactive, DNMT1 inh 51, DNMT1 inh conf inactive and Beacon interf inactive.
Cc1ccc(OCC(=O)NNC(=O)CSc2ncnc3sc(C)c(C)c23)cc1 was read as DSG3 Ab inh inactive, UHRF1 binding inactive, MBD2 DNA inh inactive, SUMO1 PPI mod inactive, NS3 helicase inh inactive, DNMT1 inh 54, DNMT1 inh conf inactive and Beacon interf inactive.
CCN(CC)S(=O)(=O)c1cccc(C(=O)Nc2cc(C)nn2-c2ccccc2)c1 was read as DSG3 Ab inh inactive, UHRF1 binding inactive, MBD2 DNA inh inactive, SUMO1 PPI mod inactive, NS3 helicase inh inactive and DNMT1 inh inactive.
O=C(NC1CCCC1)c1ccc(Cn2c(=O)[nH]c3ccsc3c2=O)cc1 was read as DSG3 Ab inh inactive, UHRF1 binding inactive, MBD2 DNA inh inactive, SUMO1 PPI mod inactive, NS3 helicase inh inactive and DNMT1 inh inactive.
For COc1ccccc1CN=C1NC(=O)C(CC(=O)Nc2ccc(OC)c(OC)c2)S1 (stereo not drawn) the results were DSG3 Ab inh inactive, UHRF1 binding inactive, MBD2 DNA inh inactive, SUMO1 PPI mod inactive, NS3 helicase inh inactive and DNMT1 inh inactive.
Screening Cc1ccc(CNC(=O)c2nnn(CC(=O)Nc3cccc(C)c3C)c2N)cc1 returned DSG3 Ab inh inactive, UHRF1 binding inactive, MBD2 DNA inh inactive, SUMO1 PPI mod inactive, NS3 helicase inh inactive, DNMT1 inh 61, DNMT1 inh conf inactive and Beacon interf inactive.
Screening O=c1c2ccccc2sn1-c1ccccc1F returned UHRF1 binding inactive, MBD2 DNA inh inactive, SUMO1 PPI mod inactive and DNMT1 inh inactive.
Screening CCN(CC)S(=O)(=O)c1ccc(N2CCCC2)c(NC(=O)Cc2ccc(OC)cc2)c1 returned DSG3 Ab inh inactive, UHRF1 binding inactive, MBD2 DNA inh inactive, SUMO1 PPI mod inactive, NS3 helicase inh inactive and DNMT1 inh inactive.
For COc1ccccc1NC(=O)C1=C(C)N(c2ccccc2)C(=S)NC1c1cccc(C(F)(F)F)c1 (stereo not drawn) the results were DSG3 Ab inh inactive, UHRF1 binding inactive, MBD2 DNA inh inactive, SUMO1 PPI mod inactive, NS3 helicase inh inactive and DNMT1 inh inactive.
Cc1ccccc1NC(=O)CSc1nnc2ccc(-c3ccccn3)nn12 was read as DSG3 Ab inh inactive, UHRF1 binding inactive, MBD2 DNA inh inactive, SUMO1 PPI mod inactive and DNMT1 inh inactive.
CN(C)CCNC(=O)C1CCCNC1=O (stereo not drawn) was read as DSG3 Ab inh inactive, UHRF1 binding inactive, MBD2 DNA inh inactive, SUMO1 PPI mod inactive, NS3 helicase inh inactive and DNMT1 inh inactive.
For O=C(NCc1ccccc1)C(c1ccco1)N1CCN(C(=O)C2CCCO2)CC1 (stereo not drawn) the results were UHRF1 binding inactive, MBD2 DNA inh inactive and SUMO1 PPI mod inactive.
`O=C(N/N=C/c1ccc(Cl)c([N+](=O)[O-])c1)c1ccc2c(c1)OCCO2` gave DSG3 Ab inh inactive, UHRF1 binding inactive, MBD2 DNA inh inactive, SUMO1 PPI mod 80, DNMT1 inh 80, DNMT1 inh conf inactive and Beacon interf inactive.
COc1ccc(-n2nnnc2SCC(=O)Nc2ccc3c(c2)OCCO3)cc1OC was read as DSG3 Ab inh inactive, UHRF1 binding inactive, MBD2 DNA inh inactive, SUMO1 PPI mod inactive, NS3 helicase inh inactive and DNMT1 inh inactive.
`C#CCn1c(=NC(=O)c2cccs2)sc2cccc(OC)c21` gave DSG3 Ab inh inactive, UHRF1 binding inactive, MBD2 DNA inh inactive, SUMO1 PPI mod inactive, NS3 helicase inh inactive, DNMT1 inh 58, DNMT1 inh conf inactive and Beacon interf 33.

Source: PubChem BioAssay
